Laboratory results taken from PMC10925177 (bioRxiv, 2024).

Legend:
G9a [1] = molecular target: T1, G9a (Homo sapiens, UniProt Q96KQ7); test: Western blot of G9a protein levels in cancer cells; format: cell-based; settings: 24 h, WB
T1 sequence (Q96KQ7 1-1210): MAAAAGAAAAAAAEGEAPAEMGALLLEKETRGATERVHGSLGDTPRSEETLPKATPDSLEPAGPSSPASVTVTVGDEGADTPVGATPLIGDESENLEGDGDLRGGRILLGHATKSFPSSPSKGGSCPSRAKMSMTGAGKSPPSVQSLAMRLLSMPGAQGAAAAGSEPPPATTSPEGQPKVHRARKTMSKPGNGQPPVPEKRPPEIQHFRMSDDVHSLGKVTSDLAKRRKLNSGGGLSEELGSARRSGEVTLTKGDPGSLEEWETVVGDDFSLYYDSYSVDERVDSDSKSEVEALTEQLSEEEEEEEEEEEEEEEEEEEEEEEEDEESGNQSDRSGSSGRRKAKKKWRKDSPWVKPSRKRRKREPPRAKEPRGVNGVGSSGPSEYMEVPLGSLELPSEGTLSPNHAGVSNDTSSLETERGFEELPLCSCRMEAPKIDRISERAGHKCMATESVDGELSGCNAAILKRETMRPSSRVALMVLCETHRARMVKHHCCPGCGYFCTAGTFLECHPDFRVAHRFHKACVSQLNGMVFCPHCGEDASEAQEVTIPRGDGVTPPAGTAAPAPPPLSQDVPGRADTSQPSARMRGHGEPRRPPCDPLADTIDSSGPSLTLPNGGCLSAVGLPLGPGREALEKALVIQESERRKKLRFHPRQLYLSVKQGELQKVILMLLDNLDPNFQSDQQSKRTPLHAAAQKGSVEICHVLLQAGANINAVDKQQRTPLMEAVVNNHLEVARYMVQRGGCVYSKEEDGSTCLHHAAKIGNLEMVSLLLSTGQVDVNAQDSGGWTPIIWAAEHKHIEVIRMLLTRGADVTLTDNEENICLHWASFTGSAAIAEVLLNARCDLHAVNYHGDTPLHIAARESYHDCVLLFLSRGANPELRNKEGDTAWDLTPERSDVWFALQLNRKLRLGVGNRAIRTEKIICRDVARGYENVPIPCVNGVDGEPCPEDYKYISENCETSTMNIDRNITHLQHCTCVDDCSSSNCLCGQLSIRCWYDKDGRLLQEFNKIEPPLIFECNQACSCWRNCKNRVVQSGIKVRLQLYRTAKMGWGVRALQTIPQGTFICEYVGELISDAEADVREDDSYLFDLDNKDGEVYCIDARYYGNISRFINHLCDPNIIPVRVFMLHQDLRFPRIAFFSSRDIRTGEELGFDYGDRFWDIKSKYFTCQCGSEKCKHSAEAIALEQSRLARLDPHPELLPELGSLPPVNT
Outline: (§1)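 Cells (22Rv1, K562, H1299) were treated for 24 h at the indicated concentrations; 22Rv1 time courses were run at 3 μM. Cells were lysed in RIPA with protease inhibitors, and 10–30 μg of protein was resolved by SDS-PAGE and transferred to PVDF. Blots were probed overnight at 4 °C, with vinculin/β-actin as loading controls. Band intensity was normalised to DMSO, with n = 2 independent experiments (mean ± SD).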

GLP [2] = molecular target: T2, GLP (Homo sapiens, UniProt Q9H9B1); test: Western blot of GLP protein levels in cancer cells; format: cell-based; settings: 24 h, WB
T2 sequence (Q9H9B1 1-1298): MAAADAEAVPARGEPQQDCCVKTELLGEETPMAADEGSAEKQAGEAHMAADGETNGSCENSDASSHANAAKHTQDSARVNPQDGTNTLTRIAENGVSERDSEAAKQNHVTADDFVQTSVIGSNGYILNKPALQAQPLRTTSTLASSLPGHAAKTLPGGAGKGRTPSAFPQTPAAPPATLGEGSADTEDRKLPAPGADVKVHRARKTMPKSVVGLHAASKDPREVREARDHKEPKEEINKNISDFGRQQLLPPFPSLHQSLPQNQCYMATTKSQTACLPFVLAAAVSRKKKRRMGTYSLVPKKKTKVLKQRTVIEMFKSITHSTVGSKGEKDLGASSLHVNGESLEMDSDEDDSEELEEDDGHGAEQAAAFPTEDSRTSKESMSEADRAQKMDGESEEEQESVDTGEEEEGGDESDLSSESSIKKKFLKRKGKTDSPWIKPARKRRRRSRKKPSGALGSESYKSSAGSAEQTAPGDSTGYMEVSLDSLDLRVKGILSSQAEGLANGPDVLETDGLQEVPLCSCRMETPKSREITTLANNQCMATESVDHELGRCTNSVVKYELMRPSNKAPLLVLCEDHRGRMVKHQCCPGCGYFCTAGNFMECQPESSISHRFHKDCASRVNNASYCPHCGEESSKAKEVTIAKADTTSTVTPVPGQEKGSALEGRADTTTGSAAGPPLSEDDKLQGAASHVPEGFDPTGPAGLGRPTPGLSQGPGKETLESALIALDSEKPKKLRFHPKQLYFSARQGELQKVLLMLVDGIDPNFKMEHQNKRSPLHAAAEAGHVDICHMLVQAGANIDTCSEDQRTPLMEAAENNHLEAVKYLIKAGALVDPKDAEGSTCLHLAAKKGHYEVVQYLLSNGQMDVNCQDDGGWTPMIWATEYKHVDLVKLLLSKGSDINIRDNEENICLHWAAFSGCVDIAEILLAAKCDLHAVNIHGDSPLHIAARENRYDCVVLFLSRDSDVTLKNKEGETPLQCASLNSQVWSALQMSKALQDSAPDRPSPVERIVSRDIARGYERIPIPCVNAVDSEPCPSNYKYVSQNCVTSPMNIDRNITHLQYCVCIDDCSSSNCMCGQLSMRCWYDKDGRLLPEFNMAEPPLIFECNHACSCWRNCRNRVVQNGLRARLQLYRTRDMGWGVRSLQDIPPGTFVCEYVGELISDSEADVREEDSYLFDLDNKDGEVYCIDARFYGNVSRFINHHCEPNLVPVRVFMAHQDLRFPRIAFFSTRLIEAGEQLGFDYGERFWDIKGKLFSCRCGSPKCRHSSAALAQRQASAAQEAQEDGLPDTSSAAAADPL
Outline: as §1

GLP [3] = molecular target: T2, GLP; test: GLP radioactive methyltransferase assay; format: biochemical; settings: indicated concentrations, duplicate (Figure 4C)
Outline: (§2)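 Enzyme activity was measured with a radioisotope-based MT HotSpot methyltransferase assay run by a contract laboratory. Test compounds were run at the indicated concentrations, in duplicate. Data are mean ± SD of the two duplicate experiments.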

G9a [4] = molecular target: T1, G9a; test: G9a radioactive methyltransferase assay; format: biochemical; settings: indicated concentrations, duplicate (Figure 4B)
Outline: as §2

GLP mRNA = test: RT-qPCR of GLP mRNA in H1299 cells; format: cell-based; settings: 3 μM, 24 h, normalized to DMSO
Outline: (§3)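 H1299 cells were treated with DMSO or test compound at 3 μM for 24 h. Total RNA was extracted and reverse-transcribed to cDNA. qPCR used gene-specific primers for G9a and GLP, and a GAPDH primer set was included.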

G9a mRNA = test: RT-qPCR of G9a mRNA in H1299 cells; format: cell-based; settings: 3 μM, 24 h, normalized to DMSO
Outline: as §3

K562 cells = test: Cell viability assay; format: cell-based; settings: 7 days treatment, WST-8 (CCK-8)
Outline: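 K562 cells were grown at 37 °C in 5% CO2 and exposed to serial dilutions of the test compound for 7 days. Viability was read with CCK-8 (WST-8) as absorbance at 450 nm, with 690 nm as reference. IC50 came from curve fitting. Values are mean ± SD from four independent biological experiments.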

| SMILES | G9a degradation, in words (G9a [1]; 22Rv1 cells, 0.3 or 3 μM) | GLP degradation, in words (GLP [2]; 22Rv1 cells, 0.3 or 3 μM) | inhibition of GLP enzymatic activity (GLP [3]) | inhibition of G9a enzymatic activity (G9a [4]) | further results |
| --- | --- | --- | --- | --- | --- |
| COc1cc2c(NC3CCN(CCCC(=O)NCCOCCC(=O)N[C@H](C(=O)N4C[C@H](O)C[C@H]4C(=O)NCc4ccc(-c5scnc5C)cc4)C(C)(C)C)CC3)nc(N3CCC(F)(F)CC3)nc2cc1OCCCN1CCCC1 [Compound 11, (2S,4R)-1-((S)-2-(3-(2-(4-(4-((2-(4,4-difluoropiperidin-1-yl)-6-methoxy-7-(3-(pyrrolidin-1-yl)propoxy)quinazolin-4-yl)amino)piperidin-1-yl)butanamido)ethoxy)propanamido)-3,3-dimethylbutanoyl)-4-hydroxy-N-(4-(4-methylthiazol-5-yl)benzyl)pyrrolidine-2-carboxamide] | did not degrade | – | – | – | – |
| COc1cc2c(NC3CCN(CCCC(=O)NCCOCCOCCC(=O)N[C@H](C(=O)N4C[C@H](O)C[C@H]4C(=O)NCc4ccc(-c5scnc5C)cc4)C(C)(C)C)CC3)nc(N3CCC(F)(F)CC3)nc2cc1OCCCN1CCCC1 [Compound 12, (2S,4R)-1-((S)-2-(tert-butyl)-17-(4-((2-(4,4-difluoropiperidin-1-yl)-6-methoxy-7-(3-(pyrrolidin-1-yl)propoxy)quinazolin-4-yl)amino)piperidin-1-yl)-4,14-dioxo-7,10-dioxa-3,13-diazaheptadecanoyl)-4-hydroxy-N-(4-(4-methylthiazol-5-yl)benzyl)pyrrolidine-2-carboxamide] | little or no degradation | little or no degradation | – | – | – |
| COc1cc2c(NC3CCN(CCCC(=O)NCCOCCOCCOCCC(=O)N[C@H](C(=O)N4C[C@H](O)C[C@H]4C(=O)NCc4ccc(-c5scnc5C)cc4)C(C)(C)C)CC3)nc(N3CCC(F)(F)CC3)nc2cc1OCCCN1CCCC1 [Compound 13, (2S,4R)-1-((S)-2-(tert-butyl)-20-(4-((2-(4,4-difluoropiperidin-1-yl)-6-methoxy-7-(3-(pyrrolidin-1-yl)propoxy)quinazolin-4-yl)amino)piperidin-1-yl)-4,17-dioxo-7,10,13-trioxa-3,16-diazaicosanoyl)-4-hydroxy-N-(4-(4-methylthiazol-5-yl)benzyl)pyrrolidine-2-carboxamide] | little or no degradation | little or no degradation | – | – | – |
| COc1cc2c(NC3CCN(C(C)C)CC3)nc(N3CCC(F)(F)CC3)nc2cc1OCCCN1CCCC1 [UNC0642, reference compound] | – | – | similarly inhibited | similarly inhibited | mRNA levels of GLP (GLP mRNA): did not significantly alter; mRNA levels of G9a (G9a mRNA): did not significantly alter; G9a degradation, in words (G9a [1]; K562 cells, 3 μM): did not degrade; GI50 of cell growth inhibition (IC50 in the figure) (K562 cells): unable to suppress cell proliferation; GLP degradation, in words (GLP [2]; K562 cells, 3 μM): did not degrade |

Continued, in another order:

| G9a degradation, in words (G9a [1]; 22Rv1 cells, 0.3 or 3 μM) | GLP degradation, in words (GLP [2]; 22Rv1 cells, 0.3 or 3 μM) | inhibition of GLP enzymatic activity (GLP [3]) | inhibition of G9a enzymatic activity (G9a [4]) | SMILES | further results |
| --- | --- | --- | --- | --- | --- |
| moderate | moderate | – | – | COc1cc2c(NC3CCN(CCCC(=O)NCCC(=O)N[C@H](C(=O)N4C[C@H](O)C[C@H]4C(=O)NCc4ccc(-c5scnc5C)cc4)C(C)(C)C)CC3)nc(N3CCC(F)(F)CC3)nc2cc1OCCCN1CCCC1 [Compound 1, (2S,4R)-1-((S)-2-(3-(4-(4-((2-(4,4-difluoropiperidin-1-yl)-6-methoxy-7-(3-(pyrrolidin-1-yl)propoxy)quinazolin-4-yl)amino)piperidin-1-yl)butanamido)propanamido)-3,3-dimethylbutanoyl)-4-hydroxy-N-(4-(4-methylthiazol-5-yl)benzyl)pyrrolidine-2-carboxamide] | – |
| – | – | similarly inhibited | similarly inhibited | COc1cc2c(NC3CCN(CCCC(=O)NCCCCCCCCCCCC(=O)N[C@H](C(=O)N4C[C@@H](O)C[C@@H]4C(=O)NCc4ccc(-c5scnc5C)cc4)C(C)(C)C)CC3)nc(N3CCC(F)(F)CC3)nc2cc1OCCCN1CCCC1 [Compound 14, (2R,4S)-1-((S)-2-(12-(4-(4-((2-(4,4-difluoropiperidin-1-yl)-6-methoxy-7-(3-(pyrrolidin-1-yl)propoxy)quinazolin-4-yl)amino)piperidin-1-yl)butanamido)dodecanamido)-3,3-dimethylbutanoyl)-4-hydroxy-N-(4-(4-methylthiazol-5-yl)benzyl)pyrrolidine-2-carboxamide] | – |
